Data taken from ChEMBL document CHEMBL1123437, “Isozyme-specific enzyme inhibitors. 12. C- and N-methylmethionines as substrates and inhibitors of methionine adenosyltransferases of normal and hepatoma rat tissues” (J Med Chem, 1986).

What was measured:
[1] = molecular target: S-adenosylmethionine synthetase (MAT 1 and MAT 2) (Rattus norvegicus, UniProt P13444+P18298); experiment: Competitive inhibitory activity against methionine adenosyltransferase; assay type: protein assay
Summary of the method: (§1)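 Rat kidney M-2 or Novikoff hepatoma M-T MAT, partially purified. Run at 37 °C, pH 8.2 (Tris, KCl, MgCl2, DTT) with 2 mM MgATP. [14C]Met at five or six levels spanning (0.5–4)×KM, with two inhibitor levels (1–3 mM) and no-inhibitor controls. 10 min, HClO4 stop, phosphocellulose disc counting. Ki from replots of double-reciprocal slopes vs inhibitor concentration.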

[2] = molecular target: S-adenosylmethionine synthase isoform type-2 (Rattus norvegicus, UniProt P18298); experiment: Competitive inhibitory activity against Methionine adenosyltransferase II; summary of the method: as §1
S-adenosylmethionine synthase isoform type-2, sequence (P18298 whole entry, canonical isoform): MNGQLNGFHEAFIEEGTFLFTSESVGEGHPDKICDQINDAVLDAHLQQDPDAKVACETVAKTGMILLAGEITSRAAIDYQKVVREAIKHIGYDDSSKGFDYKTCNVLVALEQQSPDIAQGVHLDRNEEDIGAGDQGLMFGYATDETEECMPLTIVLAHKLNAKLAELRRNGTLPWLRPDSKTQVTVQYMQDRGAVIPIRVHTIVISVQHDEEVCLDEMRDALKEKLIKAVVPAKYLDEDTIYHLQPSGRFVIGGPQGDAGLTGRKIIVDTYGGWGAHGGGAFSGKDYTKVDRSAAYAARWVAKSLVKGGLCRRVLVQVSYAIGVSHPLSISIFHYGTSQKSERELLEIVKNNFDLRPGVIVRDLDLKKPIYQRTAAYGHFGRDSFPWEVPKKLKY

Row | SMILES | Ki [1] [µM] | Ki [2] [µM]
1 | CSCC(C)C(N)C(=O)O (centres undefined) | 500 | 500
2 | CSC(C)C[C@@H](N)C(=O)O (some centres undefined) | 3200 | 2400
